# Experiments:
# [1] = molecular target: T1, Bromodomain-containing protein 4 (Homo sapiens, UniProt O60885); test: Displacement of APC-labeled biotinylated-avidin from […]-chelated recombinant human N-terminal GST-tagged BRD4 bromodomain 1 expressed in Escherichia coli preincubated for 15 mins followed by APC-labeled biotinylated-avidin addition and measured after 1 hr under dark condition by TR-FRET assay
# MV4-11 [2] = test: Antiproliferative activity against human MV4-11 cells assessed as reduction in cell viability incubated for 72 hrs by CCK-8 assay; type: functional, cell-based; conditions: MV4-11, 72 h
# How it was run: (§1)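 Cells grown in IMDM with 10% FBS and 1% penicillin–streptomycin at 37 °C in a CO₂ incubator and harvested in log phase. Seeded at 10,000 cells per well in 100 μL medium, cultured 12 h, then given compounds at a range of concentrations for 72 h. CCK-8 added for 1–4 h, absorbance read at 450 nm. IC₅₀ calculated from the dose-response data.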
# HL-60 = test: Antiproliferative activity against human HL60 cells assessed as reduction in cell viability incubated for 72 hrs by CCK-8 assay; type: functional, cell-based; conditions: HL-60, 72 h; how it was run: as §1
# MV4-11 [3] = test: Induction of apoptosis in human MV4-11 cells assessed as necrotic cell at 0.5 uM after 12 hrs by Annexin V-FITC/propidium iodide staining-based flow cytometric analysis (reference value: 0.17 %); type: functional
# MV4-11 [4] = test: Cell cycle arrest in human MV4-11 cells assessed as accumulation at G1 phase after 12 hrs by propidium iodide staining based flow cytometric analysis; type: functional
# MV4-11 [5] = test: Induction of apoptosis in human MV4-11 cells assessed as late apoptotic cell at 0.5 uM after 12 hrs by Annexin V-FITC/propidium iodide staining-based flow cytometric analysis (reference value: 1.28 %); type: functional
# MV4-11 [6] = test: Induction of apoptosis in human MV4-11 cells assessed as live cell at 0.5 uM after 12 hrs by Annexin V-FITC/propidium iodide staining-based flow cytometric analysis (reference value: 97.99 %); type: functional
# MV4-11 [7] = test: Induction of apoptosis in human MV4-11 cells assessed as early apoptotic cell at 0.5 uM after 12 hrs by Annexin V-FITC/propidium iodide staining-based flow cytometric analysis (reference value: 0.56 %); type: functional
# MV4-11 [8] = test: Induction of apoptosis in human MV4-11 cells assessed as necrotic cell at 5 uM after 12 hrs by Annexin V-FITC/propidium iodide staining-based flow cytometric analysis (reference value: 0.17 %); type: functional
# MV4-11 [9] = test: Induction of apoptosis in human MV4-11 cells assessed as late apoptotic cell at 5 uM after 12 hrs by Annexin V-FITC/propidium iodide staining-based flow cytometric analysis (reference value: 1.28 %); type: functional
# MV4-11 [10] = test: Induction of apoptosis in human MV4-11 cells assessed as live cell at 5 uM after 12 hrs by Annexin V-FITC/propidium iodide staining-based flow cytometric analysis (reference value: 97.99 %); type: functional
# MV4-11 [11] = test: Induction of apoptosis in human MV4-11 cells assessed as early apoptotic cell at 5 uM after 12 hrs by Annexin V-FITC/propidium iodide staining-based flow cytometric analysis (reference value: 0.56 %); type: functional
# MV4-11 [12] = test: Cell cycle arrest in human MV4-11 cells assessed as accumulation at G0/G1 phase at 0.5 uM after 12 hrs by propidium iodide staining based flow cytometric analysis (reference value: 43.91%); type: functional
# MV4-11 [13] = test: Cell cycle arrest in human MV4-11 cells assessed as accumulation at G2/M phase at 0.5 uM after 12 hrs by propidium iodide staining based flow cytometric analysis (reference value: 18.19%); type: functional
# MV4-11 [14] = test: Cell cycle arrest in human MV4-11 cells assessed as accumulation at S phase at 0.5 uM after 12 hrs by propidium iodide staining based flow cytometric analysis (reference value: 38.62%); type: functional
# MV4-11 [15] = test: Cell cycle arrest in human MV4-11 cells assessed as accumulation at G0/G1 phase at 5 uM after 12 hrs by propidium iodide staining based flow cytometric analysis (reference value: 43.91%); type: functional
# MV4-11 [16] = test: Cell cycle arrest in human MV4-11 cells assessed as accumulation at G2/M phase at 5 uM after 12 hrs by propidium iodide staining based flow cytometric analysis (reference value: 18.19%); type: functional
# MV4-11 [17] = test: Cell cycle arrest in human MV4-11 cells assessed as accumulation at S phase at 5 uM after 12 hrs by propidium iodide staining based flow cytometric analysis (reference value: 38.62%); type: functional
# MV4-11 [18] = test: Induction of apoptosis in human MV4-11 cells after 12 hrs by Annexin V-FITC/propidium iodide staining-based flow cytometric analysis; type: functional, cell-based
# [19] = molecular target: T1, Bromodomain-containing protein 4; test: Inhibition of BRD4 in human MV4-11 cells assessed as reduction in c-Myc expression level after 4 hrs by Western blot analysis; type: cell-based
# How it was run: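 Log-phase MV-4-11 cells (IMDM, 10% FBS, 1% penicillin–streptomycin, 37 °C) were treated with compound for 4 h, then lysed at 4 °C and protein quantified. Lysates were run on SDS-PAGE (10% separating, 4% stacking gel) and transferred to PVDF. Membranes were blocked 2 h in 5% non-fat milk/TBST at room temperature, probed for c-Myc, and band intensity quantified from three independent experiments.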
SMILES,IC50 [1] [nM],IC50 (MV4-11 [2]) [nM],IC50 (HL-60) [nM],other results
COc1ccc2c(c1)C(c1ccc(Cl)cc1)=NC(CC(=O)N1CCCC1)c1sc(=O)n(C)c1-2 (configuration not stated),540,1120,10400,–
COc1ccc2c(c1)C(c1ccc(Cl)cc1)=NC(CC(=O)NC1CC1)c1sc(=O)n(C)c1-2 (configuration not stated),140,510,4560,–
COc1ccc2c(c1)C(c1ccc(Cl)cc1)=NC(CC(=O)Nc1ccc(F)cc1)c1sc(=O)n(C)c1-2 (configuration not stated),680,1440,12400,–
Cc1sc2c(c1C)C(c1ccc(Cl)cc1)=N[C@@H](CC(=O)OC(C)(C)C)c1nnc(C)n1-2,–,–,3460,Activity (MV4-11 [3]): 0.06%; Activity (MV4-11 [4]): Dose-dependent effect; Activity (MV4-11 [5]): 9.14%; Activity (MV4-11 [6]): 85.57%; Activity (MV4-11 [7]): 5.23%; Activity (MV4-11 [8]): 0.24%; Activity (MV4-11 [9]): 59.31%; Activity (MV4-11 [10]): 9.58%; Activity (MV4-11 [11]): 30.87%; Activity (MV4-11 [12]): 57.35%; Activity (MV4-11 [13]): 14.56%; Activity (MV4-11 [14]): 28.09%; Activity (MV4-11 [15]): 83.64%; Activity (MV4-11 [16]): 13.01%; Activity (MV4-11 [17]): 3.35%
COc1ccc2c(c1)C(c1ccc(Cl)cc1)=NC(CC(=O)N1CCCCC1)c1sc(=O)n(C)c1-2 (configuration not stated),430,910,8690,–
COc1ccc2c(c1)C(c1ccc(Cl)cc1)=NC(CC(=O)N1CCOCC1)c1sc(=O)n(C)c1-2 (configuration not stated),480,940,7620,–
CCCCNC(=O)CC1N=C(c2ccc(Cl)cc2)c2cc(OC)ccc2-c2c1sc(=O)n2C (configuration not stated),1020,3480,–,–
CCOC(=O)CC1N=C(c2ccc(Cl)cc2)c2cc(OC)ccc2-c2c1sc(=O)n2C (configuration not stated),420,880,6210,–
COc1ccc2c(c1)C(c1ccc(Cl)cc1)=NC(CC(=O)Nc1ccc(O)cc1)c1sc(=O)n(C)c1-2 (configuration not stated),510,1060,9050,–
CCOC(=O)CC1OC(c2ccc(Cl)cc2)c2cc(OC)ccc2-c2c1sc(=O)n2C (configuration not stated),480,920,5440,–
CCNC(=O)CC1N=C(c2ccc(Cl)cc2)c2cc(OC)ccc2-c2c1sc(=O)n2C (configuration not stated),740,1780,12800,–
C#CCNC(=O)CC1N=C(c2ccc(Cl)cc2)c2cc(OC)ccc2-c2c1sc(=O)n2C (configuration not stated),210,700,8460,–
COc1ccc2c(c1)C(c1ccc(Cl)cc1)=NC(CC(=O)NC(C)(C)C)c1sc(=O)n(C)c1-2 (configuration not stated),160,640,5410,–
COc1ccc2c(c1)C(c1ccc(Cl)cc1)=NC(CC(=O)Nc1ccccc1)c1sc(=O)n(C)c1-2 (configuration not stated),200,670,7740,–
COc1ccc2c(c1)C(c1ccc(Cl)cc1)=NC(CC(=O)NC1CCCC1)c1sc(=O)n(C)c1-2 (configuration not stated),110,420,5520,Activity (MV4-11 [3]): 0.35%; Activity (MV4-11 [4]): Dose-dependent effect; Activity (MV4-11 [18]): Dose-dependent effect; Activity (MV4-11 [5]): 5.93%; Activity (MV4-11 [6]): 87.61%; Activity (MV4-11 [7]): 6.1%; Activity (MV4-11 [8]): 0.42%; Activity (MV4-11 [9]): 42.85%; Activity (MV4-11 [10]): 26.76%; Activity (MV4-11 [11]): 29.97%; Activity (MV4-11 [12]): 50.67%; Activity (MV4-11 [13]): 17.93%; Activity (MV4-11 [14]): 31.2%; Activity (MV4-11 [15]): 70.68%; Activity (MV4-11 [16]): 14.11%; Activity (MV4-11 [17]): 15.23%; inhibition [19]: Dose-dependent effect
COc1ccc2c(c1)C(c1ccc(Cl)cc1)=NC(CC(=O)O)c1sc(=O)n(C)c1-2 (configuration not stated),870,2860,–,–
CCNC(=O)C[C@@H]1N=C(c2ccc(Cl)cc2)c2cc(OC)ccc2-n2c(C)nnc21 [MOLIBRESIB],–,1230,–,–

# Reference: ChEMBL document CHEMBL4622959, “Design, synthesis and biological evaluation of novel 6-phenyl-1,3a,4,10b-tetrahydro-2H-benzo[c]thiazolo[4,5-e]azepin-2-one derivatives as potential BRD4 inhibitors” (Bioorg Med Chem, 2020)
